Assay outcomes as filed in PubChem.
CRFR2-BP ag = agonists of CRF-BP/CRF-R2 complex, primary screen, cell-based, HEK293, calcium dye fluorescence, uHTS; activation, % at 13.2 µM; calcium dye fluorescence (FLIPR); percent of saturating CRF peptide response; CRF-binding protein / CRF receptor 2 complex (human); 350,000 compounds, 0.46% hits;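 active means activation of at least 50%, plus an integration ratio under a set limit after plate pattern correction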
zfTRPN1 agonist = zebrafish TRPN1 channel agonists, primary screen, cell-based, HEK293, calcium fluorescence. transient receptor potential cation channel N1 (TRPN1/NompC), Danio rerio. HEK293 zebrafish TRPN1-YFP, Fluo-8 calcium fluorescence; 100% = response to 87 µM carbachol. activation, % at 3 µM. 220,000 compounds, 0.18% hits. AID 1424, 2008;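 active means activation above its plate's cutoff, the mean activation of test wells on that plate plus 3 SD, cut at about 19% in these data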
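Material – zebrafish TRPN1-YFP in HEK293 cells · Doses – 3 µM single point · Schedule – dye 1 h 37 °C plus 30 min RT · Signal – Fluo-8 calcium fluorescence, excitation 470-495 nm, emission 515-575 nm · Read-out – % activation versus carbachol response · Control set – carbachol high, DMSO low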
CRFR2-BP antag = antagonists of CRF-BP/CRF-R2 complex, primary screen, cell-based, HEK293, calcium dye fluorescence, uHTS; CRF-induced calcium fluorescence; inhibition, % at 11.8 µM; 350,000 compounds, 0.59% hits;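 active means inhibition of the ligand-induced calcium signal above about 50% at the single tested concentration, limit read from the data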
VIM-2 inh = VIM-2 metallo-beta-lactamase inhibitors, primary screen, biochemical, epi-absorbance readout, Pseudomonas aeruginosa enzyme; purified VIM-2, nitrocefin hydrolysis, epi-absorbance fluorescence; inhibition, % at 5.6 µM; 290,000 compounds, 0.89% hits;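 active means inhibition above the mean of all tested compounds plus 3 SD, cutoff set per screening run, cut at about 7.5% in these data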;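 further: red hydrolysis product quenches plate fluorescence so inhibitors raise well fluorescence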
IMP-1 inhibitor = IMP-1 metallo-beta-lactamase inhibitors, primary screen, biochemical, epi-absorbance readout, Pseudomonas aeruginosa enzyme | purified IMP-1, nitrocefin hydrolysis, epi-absorbance fluorescence | 290,000 compounds, 0.45% hits | inhibition, % at 5.6 µM | AID 1556, 2009;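 active means inhibition above the mean plus 3 SD of all compounds in the same screening run, cut at about 4.5% in these data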
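System: purified recombinant IMP-1 beta-lactamase. Medium: Zinc- and detergent-supplemented HEPES buffer, pH 7.1. Compound: one 5.6 µM dose […]. Schedule: 15 min preincubation plus 25 min reaction at 25 °C. Technique: Epi-absorbance fluorescence, 480 nm excitation, 530 nm emission.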
TRPML3 agonist = human TRPML3 channel agonists, primary screen, cell-based, HEK293 TRPML3-YFP, Fluo-8 calcium fluorescence, 3 µM; AID 1448, 2008; activation, % at 3 µM; 220,000 compounds, 0.29% hits; 100% = the carbachol control signal;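 active means activation above its plate's cutoff, the mean activation of the plate's test wells plus 3 SD, cut at about 12% in these data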
Target sequence (Q8TDD5 whole entry, looked up): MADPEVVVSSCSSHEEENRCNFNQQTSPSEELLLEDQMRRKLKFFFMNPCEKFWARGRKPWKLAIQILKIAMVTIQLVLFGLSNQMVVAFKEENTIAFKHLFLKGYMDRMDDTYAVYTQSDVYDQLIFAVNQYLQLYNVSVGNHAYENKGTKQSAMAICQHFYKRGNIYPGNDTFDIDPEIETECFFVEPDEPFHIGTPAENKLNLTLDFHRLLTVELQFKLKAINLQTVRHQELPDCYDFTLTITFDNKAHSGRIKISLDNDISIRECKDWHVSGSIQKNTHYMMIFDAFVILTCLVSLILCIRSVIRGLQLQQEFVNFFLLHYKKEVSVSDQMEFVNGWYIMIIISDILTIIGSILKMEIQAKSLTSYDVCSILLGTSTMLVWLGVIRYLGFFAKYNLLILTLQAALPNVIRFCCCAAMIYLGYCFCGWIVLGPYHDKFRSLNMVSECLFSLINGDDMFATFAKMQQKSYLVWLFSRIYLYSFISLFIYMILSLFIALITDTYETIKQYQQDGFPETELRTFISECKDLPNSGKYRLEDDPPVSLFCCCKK
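Material: HEK293 cells stably carrying human TRPML3-YFP; compound dosing: single dose, 3 µM final nominal compound, 0.3% DMSO final; incubation: 1-h 37 °C dye load, 5-s basal, 120-s post-compound reads; technique: Fluo-8 intracellular calcium fluorescence, excitation 470-495 nm, emission 515-575 nm; read-out basis: percent activation from peak-to-basal fluorescence ratio, scaled between DMSO and carbachol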
Numbers stand for hits; - = inactive; . = no result shown. Only some compounds are listed: those with a hit (about 2.1% of all), similar ones and a draw of the others.

SMILES | CRFR2-BP ag | zfTRPN1 agonist | CRFR2-BP antag | VIM-2 inh | IMP-1 inhibitor | TRPML3 agonist
Cc1oc2c(c1C(=O)NCc1cccnc1)C(=O)c1ccccc1C2=O | - | - | - | 9.2 | - | -
O=c1oc2c(-c3cccc(F)c3)cc(O)cc2s1 | - | - | - | - | - | -
O=C(O)c1ccc(NC(=S)NC(=O)c2ccc(-c3ccccc3)cc2)cc1 | - | - | 78 | - | - | -
CCCN1C=CC(=CC=C(C#N)C#N)C=C1 | 94 | - | - | - | - | -
CCCN1C(=O)/C(=C\C=C2\N(CC)c3ccccc3C2(C)C)SC1=S | 125.0 | - | - | - | - | -
O=S(=O)(c1ccc2c(c1)OCCO2)N1CCC(n2nnc3cc(C(F)(F)F)ccc32)CC1 | - | - | - | - | 6.9 | -
Cc1ccc(NCC(=O)Nc2c(C)n(C)n(-c3ccccc3)c2=O)cc1S(=O)(=O)N(C)C | - | - | - | - | - | -
CC(=O)Nc1ccc(NC(=O)C(C)OC(=O)CCCN2C(=O)c3cccc4cccc(c34)C2=O)cc1 (centres undefined) | - | . | - | . | . | .
CN1CCN(CC(O)COc2ccc(OCC(O)CN3CCN(C)CC3)cc2)CC1 (centres undefined) | - | - | - | - | - | -
CCCN(CCC)CCNC(=O)c1cc2c(=O)n(CC)c3ccccc3c2s1 | - | - | - | 10.3 | - | -
CC(=O)c1ccc(N2CCN(CC(=O)NCc3ccccc3)CC2)cc1 | - | . | - | - | 6.5 | .
O=C1CC(O)(C(F)(F)F)Oc2c1ccc1ccccc21 (centres undefined) | 62 | - | 65 | - | - | -
CC(=O)N1c2c(cc(Br)cc2S(=O)(=O)N2CCN(c3ccccc3F)CC2)CC1C (centres undefined) | - | . | - | - | - | .
O=C(NCc1ccco1)c1ccccc1NS(=O)(=O)c1ccc(Cl)s1 | - | - | - | - | - | -
Cc1cc(C)n(-c2cccc(Cl)c2C#N)n1 | - | - | - | 8.7 | - | -
Cc1ccc([C@@H]2C[C@H]3[C@@H](CN2S(=O)(=O)c2ccc(Cl)cc2)C(=O)C[C@@H](c2ccccc2)N3S(=O)(=O)c2ccc(C)cc2)cc1 | - | . | - | . | . | .
Cc1cc(C)c2[nH]c(C(=O)Nc3ccc4c(c3)OCO4)cc2c1 | - | - | - | - | - | -
C#CCOCCOCCOCCNc1nc(N2CCN(C(=O)[C@H](CCC(=O)O)n3cc(C(N)Cc4ccc(O)cc4)nn3)CC2)nc(N2CCN(C(=O)[C@H](CCC(=O)O)n3cc(C(N)CC(C)C)nn3)CC2)n1 (some centres undefined) | - | - | - | - | - | -
O=c1c2cc(Cl)ccc2nc(-c2ccccc2)n1O | - | - | - | - | - | -
COc1ccc(C2CCCN2C(=O)Nc2ccc(C)c(C)c2)cc1OC (centres undefined) | - | - | 80.4 | - | - | -
O=C(Nc1cc(C(F)(F)F)ccc1Cl)C(Sc1cccc[n+]1[O-])c1ccccc1 (centres undefined) | 160 | - | - | - | - | -
COc1ccc(OCC(O)CNC(=O)c2sccc2Cl)cc1 (centres undefined) | - | - | - | - | 38 | -
O=C(c1ccc(F)cc1Cl)N(Cc1ccco1)C1CCS(=O)(=O)C1 (centres undefined) | - | . | 75 | . | . | .
O=C(CN1C(=O)NC(c2ccccc2)(c2ccccc2)C1=O)NCc1ccc(F)cc1 | - | . | - | . | . | .
COc1ccc(C(=O)NC2CC(C)(C)NC(C)(C)C2)cc1S(=O)(=O)N1CCOCC1 | - | . | - | . | . | .
SMILES | CRFR2-BP ag | zfTRPN1 agonist | CRFR2-BP antag | VIM-2 inh | IMP-1 inhibitor | TRPML3 agonist
O=C(Nc1ccc(O)cc1)c1cccc(Oc2ccc([N+](=O)[O-])cc2)c1 | - | - | 57 | - | - | -
CC(C)(C)c1cc(NS(=O)(=O)c2cccs2)no1 | - | . | - | - | - | .
COc1ccc(Cl)cc1Nc1nc(NCCO)nc(N2CCCCC2)n1 | - | . | 51 | . | . | .
Cn1cc(/C=C2\SC(=S)N(NC(=O)c3ccccc3Cl)C2=O)c2ccccc21 | 70 | - | - | - | - | -
CCOC(=O)N1CCN(c2c(-c3ccc(C)cc3)c(=O)c2=O)CC1 | - | - | - | - | - | -
CC(=O)/C=C/n1c(=S)oc2ccccc21 | - | - | 70.0 | - | - | -
CC(c1n[nH]c(=S)n1-c1ccc(Cl)cc1)N(C)C (centres undefined) | - | - | - | - | - | -
O=C(NCc1cccs1)C1CCCN(c2nc3ccccc3o2)C1 (centres undefined) | - | - | - | - | 4.8 | -
CC(Oc1ccc2c(-c3ccccc3)cc(=O)oc2c1)C(=O)NCCN1CCOCC1 (centres undefined) | - | . | - | - | - | .
N#CCCN=C(NS(=O)(=O)c1ccccc1)c1ccccc1 | - | . | - | - | - | .
CCOC(=O)C1(CC2CCCCO2)CCN(Cc2cc3ccccc3[nH]2)CC1 (centres undefined) | 126 | 30 | - | - | - | 24
Cc1ccc(C)c(N2CCN(C(=O)Cc3ccc(NC4=NC5CS(=O)(=O)CC5S4)cc3)CC2)c1 (centres undefined) | - | . | - | - | - | .
Cc1c(C(=O)NCc2ccccn2)oc2ccc(Br)cc12 | - | . | - | . | . | .
Cc1ccc(N/C(CSC(N)=O)=N/S(=O)(=O)c2ccccc2)cc1 | - | - | - | - | 4.8 | -
Cc1ccn2cc(CSc3ccccc3N)nc2c1 | - | - | 61.1 | - | - | -
CCN1CCN(c2ccccc2NC(=O)c2ccc(-n3cccn3)cc2)CC1 | - | . | - | . | . | .
Cc1cc(-c2ccccc2C(=O)O)on1 | - | - | - | - | - | -
Cc1n[nH]c(=S)n1-c1ccc(Cl)cc1 | - | - | - | - | - | -
COc1ccccc1N1CCN(CC(=O)Nc2c(C)n[nH]c2C)CC1 | - | - | 68 | - | - | -
CNc1nc2cc([N+](=O)[O-])c([N+](=O)[O-])cc2nc1NC | 65 | 27 | 66 | - | - | -
CCOc1ccccc1NC(=O)CCC(=O)Nc1ccccc1OCC | - | - | - | - | - | -
COC(=O)/C=C/c1c(C)nc(NCc2ccccc2)nc1Cl | - | . | - | - | - | .
O=C(NCC(=O)N(c1ccccc1)C(C(=O)NC1CCCCC1)c1cccnc1)c1ccco1 (centres undefined) | - | . | - | - | - | .
Cc1ccccc1Nc1nnc(SCC(=O)NCc2ccco2)s1 | - | - | - | - | - | -
NC(=O)COC(=O)c1cccc(S(=O)(=O)N2CCCCC2)c1 | - | - | 86 | - | - | -
NC(=S)N/N=C/c1ccccc1OC(=O)/C=C/c1ccccc1 | - | . | 124.2 | - | - | .
Cc1cc(=O)[nH]c(SCC(=O)Nc2ccccc2C)n1 | - | 20 | - | - | - | -
Cn1c(=NC(=O)COc2ccccc2)sc2ccccc21 | - | - | - | - | - | -
